From the EternaBench riboswitch data

System: MS2 coat protein
Test: apparent Kd, MS2 coat protein; higher = weaker binding; RNA-MaP array
How it was run: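 Binding of fluorescently labeled MS2 coat protein, at 1.5 nM to 3 μM and room temperature, was measured with or without input ligand on designed RNAs transcribed on an Illumina sequencing chip from sequenced DNA templates. Apparent Kd was defined as the median of per-cluster binding-curve fits. No design measured on fewer than 10 clusters was kept.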

[1] = designed as: OFF switch for flavin mononucleotide, no ligand
[2] = ligand present: flavin mononucleotide, designed as: OFF switch for flavin mononucleotide
[3] = designed as: OFF switch for theophylline, no ligand
[4] = ligand present: theophylline, designed as: OFF switch for theophylline
[5] = designed as: ON switch for flavin mononucleotide, no ligand
[6] = ligand present: flavin mononucleotide, designed as: ON switch for flavin mononucleotide

Sequence | apparent Kd [1] | apparent Kd [2] | apparent Kd [5] | apparent Kd [6] | other results
UUGCAGGCAGGAUAUACGGUAUAUAACAUGAGGAUCACCCAUGUUCUUCACGAUCCCUGCGUAGAAGGGCCACAUU | 0.00496 µM | 0.00525 µM |  |  | 
UGUCGCAGGUUAGAUACCAGCGAGGCGCGGGUAAAUGUUCACAUGAGGAUCACCCAUGUUCGCCCUUGGCAGCUAGUAGGCAUAA |  |  |  |  | apparent Kd [3]: 0.0242 µM; apparent Kd [4]: 0.1 µM
UUUAUAAUCGUAAGGAUAUCCGCGUUAGUCCACCCGGAGAAGGUACAUGAGGAUCACCCAUGUGAACUAUGGGU | 0.0244 µM | 0.0285 µM |  |  | 
CGCAGCAUCUAGAAGGGCGAAUCAACAAUACAACUAGUGAACAUGAGGAUCACCCAUGUAAUGACGCAGGAUAUAGUAGCAAAG |  |  | 0.0265 µM | 0.0137 µM | 
GUGUACAUGAGGAUCACCCAUGUGAGAGCCACAUAGGGCCAGAAGGAUAUCUAUACUACCGCGUCAGAGAAGGUCUGUUGAUUU |  |  | 0.0332 µM | 0.0249 µM | 
AUGGACCCAAAGAAGGAGAUCUGGACGACCCAUCUAGGAUAUUUGGCGCGCCCAUCCACCUGCACAUGAGGAUCACCCAUGUCG |  |  | 0.0119 µM | 0.00955 µM | 
GAACCUAUAGGAUAUACAUGAGGAUCACCCAUGUAGCCAUCUAUUCGUGGGACUAGGUGUAGAAGGAUAGCAAA | 0.0127 µM | 0.0118 µM |  |  | 
ACGUGGCAACAUGAGGAUCACCCAUGUAAAGAUAAUGAUUACAGAAGGCCCGGAGGAAGGCAAAGGGAGGAUAUGUGUGCCUAC |  |  | 0.0298 µM | 0.0127 µM | 
UCUAAAAUCGGAGGAUAUUACGAAGACAUGAGGAUCACCCAUGUAGUGGAACACAUAAGUCGCUCUAAGAAGGCCGCAAUUGAC | 0.0295 µM | 0.0346 µM |  |  | 
GCAGGCGAAGGAUAUACAUGAGGAUCACCCAUGUGUCAAACAAUAAUACCACUCAACUGUAGAAGGUCGGGCGA | 0.0139 µM | 0.0114 µM |  |  | 
UUUAUUCUCUAUACAUGAGGAUCACCCAUGUCAAUGAUGUGCAGAAGGUGGUUCGGCUGUGACUCCAAGGAUAUGCAGAGAAUU |  |  | 0.513 µM | 0.115 µM | 
UUGAUCUCGUAGAAGGGAGAGAUUGAGGGCUUCUCAGGAUAUACGAAUCCUCUGUGGCUAUGUUACAUGAGGAUCACCCAUGUC | 0.791 µM | 0.355 µM |  |  | 
ACGUUGCAGCAAGGAUAUUCGAGACUACUAGAAGAAGAAGGUGCCGUGCUCUUCACAUGAGGAUCACCCAUGUGGCGUUAAUUU | 0.00911 µM | 0.00835 µM |  |  | 
CGUAACCAAGGAUAUACAUGAGGAUCACCCAUGUAUCGGGUCGGUCUGGGUCCAAUAAGUAGAAGGUGGCUGAU | 0.0293 µM | 0.0397 µM |  |  | 
CGCAAACUAGGAUAUACAGGGCGAAAACGUUUACUUGGAUAACAUGAGGAUCACCCAUGUAGAAGGAGUUCUUA | 0.0289 µM | 0.16 µM |  |  | 
ACUCGUUAAGGAUAUACUCGGUUUACUUGCAUGUUCGGCGCACAUGAGGAUCACCCAUGUAGAAGGUAAUAUUC | 0.0246 µM | 0.0272 µM |  |  | 
GAGAGGCGCUAGAAGGCACGCGUUCGGAUUGAGUGAGGAUAUAGUCCUCUGCCACAUGAGGAUCACCCAUGUAGUUUGAUAGAG |  |  | 0.00628 µM | 0.00612 µM | 
GACCCACAUGAGGAUCACCCAUGUCAGGAUAUCCGAUCGUCAAAGACCCAAAUAAUUAGGAGAAGGGACAUUAA | 0.015 µM | 0.0154 µM |  |  | 

Sequence | apparent Kd [1] | apparent Kd [2] | apparent Kd [5] | apparent Kd [6] | other results
UGCCUAAAGUCGGCCGCCACUGAUGGUAUCCUCUCCUCGAGGUCACACAUGAGGAUCACCCAUGUCAGGACCGGGACUAGUGAGA |  |  |  |  | apparent Kd (designed as: OFF switch for tryptophan, no ligand): 0.00789 µM; apparent Kd (ligand present: tryptophan, designed as: OFF switch for tryptophan): 0.0104 µM
CCUGGAUCAGAUCUUAAAGGCGGUUCUGAUACCAGUCUUUUCCGAGACCCUUGGCAGCAGAACACAUGAGGAUCACCCAUGUAAA |  |  |  |  | apparent Kd [3]: 0.0524 µM; apparent Kd [4]: 0.0466 µM
CGACUAACGUGAGGAUAUAGUCCGGAAAGACAUUUUCGUCAAGACAUGAGGAUCACCCAUGUCCUCUAGAAGGCACUCGGAACA |  |  | 0.0451 µM | 0.0305 µM | 
CUUGUAACCUAAGGAUAUGAUUAGGGCAUCACAUGAGGAUCACCCAUGUGGCGUGAUCCGAGCCUUCAGAAGGUAGGGGAGCAU | 0.475 µM | 0.479 µM |  |  | 
CAUUCGAAGGUGAGGAUAUAGCUACAGUUAAAUGUCUAGAAGGCACAUGAGGAUCACCCAUGUAGGGUCUCUCA | 0.238 µM | 0.63 µM |  |  | 
ACAUGAGGAUCACCCAUGUAAUAUAUAAAGACUAAAACUAGUUAGGAUAUAUCACAUGUACAGGGAUAGAAGGAACUAGUCUGC |  |  | 0.00715 µM | 0.00584 µM | 
CCGUAUCGACCAGGAUAUUCAAUAGCGCCACAUGAGGAUCACCCAUGUUUAUAUCUUCAUGGAAGGAAGAAGGGGUACAAGCGG | 0.199 µM | 0.24 µM |  |  | 
GGUCCCGUAGGAUAUUGCUCAUUGUACAUGAGGAUCACCCAUGUGACUACACUGCACUGGCAAGAAGGACGUUGAU | 0.0832 µM | 0.0502 µM |  |  | 
AGUCAAAAUUAGAAGGAGCGUUGACCCUGUUAGCUAGGAUAUAAUUCAUGCGAACAUGAGGAUCACCCAUGUAGACGUACCAAC |  |  | 0.0865 µM | 0.0449 µM | 
AAAUGUACGAAGAAGGCUCUGCCACUGGCCGAGAGAGGAUAUUCACACAUGAGGAUCACCCAUGUCGAACAAAGUACACAGAGC |  |  | 0.00843 µM | 0.00706 µM | 
AGGCAACAUGAGGAUCACCCAUGUCAGGAUAUAGUAAACACAAAUACGAGAAAUAUAACUAGAAGGGACAUAAU | 0.0166 µM | 0.0185 µM |  |  | 
UACAUGAGGAUCACCCAUGUUAACGCUUAGAUGCAUCGACGUGAGGAUAUCGGGUUAAACCAGCACGAGAAGGCACAUCCAGAU |  |  | 0.0345 µM | 0.0202 µM | 
CGAGAAUAUACAGGAUAUGGCGGAACCCAUUACAUGAGGAUCACCCAUGUACCAUGGAAAAGAGUCCAGAAGGGUAGAAUCAAA |  |  | 0.0081 µM | 0.00619 µM | 
GUAUGGAUAUUCUCACGCUACAUGAGGAUCACCCAUGUUCUAAGAAGGCGGCGAGGUAGAGCAUCCGAGGAUAUUAGAACUCAG | 0.0211 µM | 0.076 µM |  |  | 
GCUACACAUGAGGAUCACCCAUGUAUGCAUAGACGAGGAUAUAGACCACCUCCCGGGAUACUAGAAGGCGUGAUAU |  |  | 0.0193 µM | 0.0103 µM | 
ACGUGACACGAGAAGGGUCUUAAAUGUUGAUUGACAGGAUAUCGUUCCCACGAUACAUAGACGGACAUGAGGAUCACCCAUGUG |  |  | 0.0858 µM | 0.0303 µM | 
AAACUCCGCAAGAAGGGUAUUCAAUGAAGUUGUACAGGAUAUUGGCGCAGACAUGAGGAUCACCCAUGUAAGUUCUUCAUGGUU | 0.125 µM | 0.12 µM |  |  | 
ACAGCACAUGAGGAUCACCCAUGUCGACAUGUAUUAGGAUAUGAUCCGCGCUAGACACCAUCAGAAGGAAUACCGA |  |  | 0.043 µM | 0.0237 µM | 
